Most compounds without a hit are left out; they make up all but 3.5% or so of the library.
HIV Env fusion – blocks HIV Env-driven cell-cell fusion; inhibition, % at 12.3 µM; HeLa-JRFL Env/CEM21 cell fusion, luciferase; 360,000 compounds, 1.1% hits;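 active = mean replicate inhibition score of at least 50 and every replicate individually at or above 50; inconclusive = only one of the two criteria met; inactive = mean below 50 and not all replicates reaching 50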;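 note: 0% = plate neutral controls and 100% = maraviroc near 300 nM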
Cneo AK release – causes C. neoformans cell lysis; AID 651654; lysis activity, % at 15 µM; 360,000 compounds, 0.2% hits; adenylate kinase release luminescence, 4 h; normalised: neutral wells 0, clomiphene wells 100;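 active = mean lysis activity across replicates of at least 80%, whatever share of replicates individually reach that level; inactive = mean lysis activity below 80%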
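read-out = cell lysis signal | test system = log-phase Cryptococcus neoformans yeast cells | input = cells at 5 × 10^6 per mL | medium = fresh YPD growth medium | signal = luminescent adenylate kinase detection reagent | timing = 4 h at 37 °C static, read 1 h later | dosing = single dose | controls = Clomiphene as positive lysis control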
ERAP1 HTS inh – blocks human ERAP1 aminopeptidase activity. recombinant ERAP1, Leu-AMC fluorescence, 60 min. 340,000 compounds, 0.15% hits. inhibition, % at 10.7 µM. Q9NZ08;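 active = mean replicate inhibition of at least 30%, or all replicates individually reaching that 30% level; inactive = mean below 30% and not every replicate reaching it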;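 note: 0% = neutral control wells and 100% = L-leucinethiol positive control wells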
Target sequence (Q9NZ08 whole entry, looked up): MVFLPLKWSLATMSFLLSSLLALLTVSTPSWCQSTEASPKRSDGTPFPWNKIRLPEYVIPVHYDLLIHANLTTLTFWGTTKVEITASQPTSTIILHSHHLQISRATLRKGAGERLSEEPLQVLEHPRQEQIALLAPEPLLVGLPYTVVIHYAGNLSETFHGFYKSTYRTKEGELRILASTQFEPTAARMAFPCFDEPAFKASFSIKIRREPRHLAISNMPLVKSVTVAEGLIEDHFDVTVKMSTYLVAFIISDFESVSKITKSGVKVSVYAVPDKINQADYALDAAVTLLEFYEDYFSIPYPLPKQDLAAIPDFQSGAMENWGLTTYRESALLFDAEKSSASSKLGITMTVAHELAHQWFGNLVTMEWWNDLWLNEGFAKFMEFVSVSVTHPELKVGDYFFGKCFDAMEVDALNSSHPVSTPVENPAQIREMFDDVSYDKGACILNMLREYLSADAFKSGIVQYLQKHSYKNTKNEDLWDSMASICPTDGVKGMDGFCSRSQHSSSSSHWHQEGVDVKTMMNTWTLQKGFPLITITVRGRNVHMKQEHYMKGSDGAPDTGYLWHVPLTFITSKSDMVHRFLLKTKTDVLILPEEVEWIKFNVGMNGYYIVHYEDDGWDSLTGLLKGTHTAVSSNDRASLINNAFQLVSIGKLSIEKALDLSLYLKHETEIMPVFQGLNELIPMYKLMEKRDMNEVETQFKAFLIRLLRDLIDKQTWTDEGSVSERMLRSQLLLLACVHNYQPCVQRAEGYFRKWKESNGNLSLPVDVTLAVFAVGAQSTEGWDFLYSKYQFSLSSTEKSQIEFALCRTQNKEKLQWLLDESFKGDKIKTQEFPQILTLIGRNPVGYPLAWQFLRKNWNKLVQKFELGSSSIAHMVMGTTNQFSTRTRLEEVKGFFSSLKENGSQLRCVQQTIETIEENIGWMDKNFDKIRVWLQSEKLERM
esBAF inh – inhibitors of esBAF chromatin remodeling in mouse ES cells; Bmi1-luciferase knock-in reporter, 24 h; 100% = twice the neutral-well signal; reporter increase, % at 12.5 µM; 350,000 compounds, 2% hits; AID 602393; in the data active = activation above about 40%; inconclusive = no clear call, values can overlap the other calls;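 note: 0% = median of the plate's neutral control wells and 100% = double that signal; a rise in the Bmi1 reporter signal indicates esBAF inhibition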
Wnt act – activators of Wnt/beta-catenin signaling; activation, % at 9.35 µM; 300,000 compounds, 1.2% hits; Wnt/beta-catenin reporter cell assay, activator, plate reader; in the data active = activation above about 30%, passing the limit was not always enough; inconclusive = no clear call, values can overlap the other calls;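 note: 0% = neutral control wells and 100% = positive control wells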
MITF TRPM1 HTS – increases MITF-driven TRPM1 promoter luciferase signal | 300,000 compounds, 0.75% hits | AID 588334 | activation, % at 12.5 µM | SK-MEL-5 TRPM1-promoter luciferase, 24 h; % of positive control, neutral wells = 0;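 active = mean activation of at least 80% with every replicate also reaching 80%; inconclusive = mean reaches 80% but some replicate falls short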;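 note: 0% = neutral control wells and 100% = parthenolide positive control wells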
esBAF Ring1 qPCR – confirmation of esBAF inhibitors: Ring1 de-repression in mouse ESCs. shares compounds with esBAF inh. mouse ESC E14, Ring1 mRNA RT-qPCR fold change. fold change at 33 µM. 550 tested, under 10 active;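 active = Ring1 gene expression raised more than 2-fold over untreated cells in both replicates at either tested dose; inconclusive = only one replicate above 2-fold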;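 note: Ring1 transcript normalised to actin housekeeping signal by TaqMan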
Fgf4 repress – represses Fgf4 in mouse ESCs, confirming esBAF inhibition; shares compounds with esBAF inh; mouse ESC E14, Fgf4 mRNA qPCR fold change; hits give low values; Fgf4 expression fold change at 33 µM; 550 compounds, 4% hits; AID 743177;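 active = Fgf4 expression under 0.8 fold of control in both repeat measurements at one or both tested doses; inconclusive = under 0.8 fold in just a single repeat measurement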;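 note: Fgf4 transcript normalised to actin in duplex TaqMan qPCR; cells exposed to compound for 24 h before lysis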
Bmi1 derepress – de-represses Bmi1 in mouse ESCs, confirming esBAF inhibition; fold change at 33 µM; AID 743180; 550 tested, under 10 active; shares compounds with esBAF inh; mouse ESE14 ES cells, Bmi1 mRNA qPCR fold; hits give high values;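 active = Bmi1 expression fold change above 6 at either tested concentration, seen in replicate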;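 note: higher fold means more Bmi1 de-repression and stronger esBAF inhibition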
A549 cytotox – A549 cell cytotoxicity. shares compounds with esBAF inh. plate reader. cell viability change % (negative = cytotoxic), % at 25 µM, hits read low. 550 tested, under 10 active. AID 743188; call rule not given here
HepG2 cytotox SP – cytotoxicity in HepG2 cells; activity change, negative = inhibition, % at 25 µM; plate reader; hits give low values; AID 743189; 550 compounds, 4% hits; shares compounds with esBAF inh; in the data active = activity change below about -50%
HEK293 cytotox SP – kills or reduces viability of HEK293 cells. shares compounds with esBAF inh. HEK293 cytotoxicity, plate reader. activity change, negative = inhibition, % at 25 µM, hits read low. 550 compounds, 3% hits. AID 743190; in the data active = activity change below about -38%, passing the limit was not always enough
Numbers without * were called inactive; ? = inconclusive; . = not tested or not shown; [ ] = dose if it differs, or a comment.

SMILES | HIV Env fusion | Cneo AK release | ERAP1 HTS inh | esBAF inh | Wnt act | MITF TRPM1 HTS | esBAF Ring1 qPCR | Fgf4 repress | Bmi1 derepress | A549 cytotox | HepG2 cytotox SP | HEK293 cytotox SP
COc1ccc(C(=O)Nc2ccc3c(c2)OC[C@@H](C)NC[C@@H](C)[C@@H](OC)CN(C)C3=O)cc1 | -17[16.7 µM] | 7 | -1 | -8 | . | . | . | . | . | . | . | .
COc1cc(Cl)ccc1OCc1cc(C(=O)N2CCN(C)C(=O)[C@@H]2C)no1 | -72 | -1 | 0 | 96* | 43* | . | 1.1 | 0.5* | 1.3 | -18 | -15 | -21
c1ccc(-c2nnc3oc(-c4cccs4)nn23)cc1 | 23 | -1 | -3 | 166* | -1 | . | 1.2 | ? | 2.8 | -9 | -39 | -12
CCNC(=O)C[C@H]1C=C[C@@H](NS(=O)(=O)c2ccc(F)cc2)[C@@H](CO)O1 | 3[16.7 µM] | -2 | 0 | -4 | . | . | . | . | . | . | . | .
Cc1cccc(-c2noc(CCC(=O)N3CCN(c4cc(C)ccc4C)CC3)n2)c1 | -72 | 12 | . | 63* | 1 | 77 | 1 | 0.9 | 1.4 | 5 | 13 | -7
CN(c1cccc(NC(=O)c2ccc(C(C)(C)C)cc2)c1)S(C)(=O)=O | -105 | -9 | 1 | 73* | 0 | 37 | 1.2 | 0.82 | 2.3 | 11 | -23 | -43
CC(C)CN=c1cc(-c2ccccc2)oc2ccc(Cl)cc12 | . | . | . | 54* | . | 53 | 0.62 | ? | 6.9* | -7 | -14 | 5
O=C(Cc1ccc(Cl)cc1)NNC(=O)C(=O)NC1CCCCC1 | -17 | 1 | -4 | -12 | 0 | -12 | . | . | . | . | . | .
COc1cccc(NC(=O)CN(C)C(=O)CNC(=O)c2sc3ccccc3c2Cl)c1 | -11 | 0 | 0 | 67* | 7 | 29 | 0.89 | 0.89 | 1.4 | -14 | -29 | -32
C[C@@H]1CN([C@@H](C)CO)C(=O)c2cc(NS(=O)(=O)c3ccc(F)cc3)ccc2O[C@@H](C)CCCCO[C@@H]1CN(C)CC1CCCCC1 | -7[16.7 µM] | 48 | -1 | 3 | . | . | . | . | . | . | . | .
CCCOc1ccc(NC(=O)C2CC(=O)N/C(=N/N=C(C)/C=C/c3ccc(N(C)C)cc3)S2)cc1 (stereo unspecified) | . | 0 | . | 59* | . | 58 | 0.95 | 0.9 | 1.3 | -2 | -19 | -4
Cc1ccc(C)c(Nc2nc(-c3cccnc3)cs2)c1 | -3 | 0 | 2 | 18 | 14 | 20 | . | . | . | . | . | .
Cc1ccc(NC(=O)C2CCCN(c3ncccn3)C2)cc1F (stereo unspecified) | -188 | -6 | . | 73* | . | 134* | 1.3 | ? | 1.6 | 0 | -18 | -7
COc1ccc2c(c1OC)C(=O)N1c3ccccc3SC21 (stereo unspecified) | . | -1 | . | 78* | . | 42 | 1 | 0.98 | 1.4 | 9 | -24 | -4
Cc1ccc(NC(=O)C2CCCN(C(=O)c3ccc(Cl)cc3)C2)cc1C (stereo unspecified) | -5 | -1 | -1 | 69* | 8 | 64 | 0.98 | 1.1 | 1.5 | -7 | -29 | -32
Cc1ccc(OCn2c(=O)sc3ccccc32)cc1 | . | 9 | 1 | 66* | 17 | 74 | 1.1 | 1.2 | 1.4 | -10 | -11 | -16
COc1ccc2[nH]c3c(c2c1)CN(C)CC3 | 40 | -1 | 1 | -3 | . | . | . | . | . | . | . | .
Cc1cc(C)cc(C(O)c2ncc(-c3ccc4ccccc4c3)[nH]2)c1 (stereo unspecified) | -8 | 27 | 2 | 4 | -1 | . | . | . | . | . | . | .
O=C(Nc1nc2c(s1)CCc1ccccc1-2)c1cccs1 | . | -1 | . | 71* | . | 23 | 1.8 | ? | 2.3 | -3 | -5 | 12
Cc1cc(C)c2c(CN(C)Cc3ccccc3)cc(=O)oc2c1 | -16 | -1 | 0 | 63* | 12 | . | 1.2 | ? | 1.5 | -11 | -7 | -53*
COC(=O)C1CCc2c(ccc3c2CCCC3)C1=O (stereo unspecified) | -19 | -2 | 0 | 60* | -4 | 101* | 1.1 | 0.96 | 1.3 | -13 | 2 | -14
CN(CC(=O)Nc1ccccc1Br)C(=O)c1cc2c(s1)CCCCC2 | -49 | . | -3 | 67* | 43* | ? | 0.9 | 0.82 | 1.7 | -2 | -29 | -21
COc1ccc(NC(=O)Nc2ccc3c(c2)[C@@H]2C[C@@H](CC(=O)O)O[C@H](CO)[C@@H]2O3)cc1 | . | . | 0 | . | . | . | . | . | . | . | . | .
O=C(CSC1=NCCN1)Nc1ccccc1[N+](=O)[O-] | -5 | . | -1 | . | 4 | -6 | . | . | . | . | . | .
Cc1csc(-c2ccc3cc(Cl)cc(Cl)c3n2)n1 | -343 | 1 | 0 | 71* | 4 | . | 1.1 | 0.97 | 1.6 | -10 | 28 | -11
SMILES | HIV Env fusion | Cneo AK release | ERAP1 HTS inh | esBAF inh | Wnt act | MITF TRPM1 HTS | esBAF Ring1 qPCR | Fgf4 repress | Bmi1 derepress | A549 cytotox | HepG2 cytotox SP | HEK293 cytotox SP
Cc1noc(C)c1NC(=O)N[C@H]1CC[C@@H](CC(=O)Nc2ccccc2)O[C@H]1CO | -9[16.7 µM] | -2 | 2 | 0 | . | . | . | . | . | . | . | .
COc1ccc(S(=O)(=O)N(C)C[C@H]2Oc3c(NC(=O)CCCCCC(=O)Nc4ccccc4N)cccc3C(=O)N([C@@H](C)CO)C[C@@H]2C)cc1 | . | . | -2 | . | . | . | . | . | . | . | . | .
O=C(NCCN1CCOCC1)c1cccc(S(=O)(=O)N2CCCCC2)c1 | 15 | -1 | 3 | . | 0 | 3 | . | . | . | . | . | .
COc1cc2sc3cc(NCc4ccc5c(c4)OCO5)ccc3c(=O)c2cc1OC | -34 | -1 | 0 | 36 | 15 | 49 | . | . | . | . | . | .
Nc1c(Cl)cc(N=Nc2ccccc2)cc1Cl | -17 | 11 | -2 | 58* | 2 | 8 | 1 | 1 | 1.5 | -3 | -91* | -7
COC(=O)c1ccc(Cn2cnc3c(cnn3-c3ccc(F)cc3)c2=O)o1 | . | . | . | -6 | . | -10 | . | . | . | . | . | .
COCCNC(=O)C[C@@H]1C[C@H]2c3cc(N(C)C)ccc3O[C@H]2[C@H](CO)O1 | -10[16.7 µM] | -4 | -2 | 1 | . | . | . | . | . | . | . | .
CC(=O)Nc1ccc(CNc2nc3cc(-c4ccc(F)cc4)sc3c(=O)n2C)cc1 | 9 | -1 | 8 | 68* | 2 | . | 1.1 | 1 | 2.4 | -1 | 9 | -27
CCCC(=O)Nc1ccc2c(c1)C(=O)N(C)C[C@H](OC)[C@H](C)CN(C(=O)c1ccccc1F)[C@H](C)CO2 | -3[16.7 µM] | -6 | -2 | 2 | . | . | . | . | . | . | . | .

Screens deposited in PubChem BioAssay by Broad Institute.
